In ChEMBL document CHEMBL1806376, “Synthesis and biological properties of macrolactam analogs of the natural product macrolide (-)-A26771B” (2011) one finds MIC data, which are given here for eight compounds.

What all share (type): functional
One test deals with Escherichia coli. The experiment in a line: Antibacterial activity against Escherichia coli ATCC 25922 by broth microdilution method. Summed up: (§1)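 MIC values determined by broth microdilution following the CLSI method.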
The subject of a further test is Enterococcus faecalis. Kind of test: Antibacterial activity against Enterococcus faecalis ATCC 29212 by broth microdilution method. The procedure, abridged: as §1
For orientation: Dilution methods test growth across graded concentrations, often in twofold steps.

In a further test the test system is Enterococcus faecium. The experiment in a line: Antibacterial activity against Enterococcus faecium 1 by broth microdilution method. Summed up: as §1
Test [1] deals with Haemophilus influenzae. The experiment in a line: Antibacterial activity against Haemophilus influenzae ATCC 31517 by broth microdilution method. The procedure, abridged:
as §1

Test [2] deals with Haemophilus influenzae. The experiment in a line: Antibacterial activity against efflux knock-out Haemophilus influenzae LS2 by broth microdilution method. The procedure, abridged: as §1
Another test relates to Pseudomonas aeruginosa. The experiment in a line: Antibacterial activity against Pseudomonas aeruginosa ATCC 27853 by broth dilution method. Summed up: as §1
Test [3] deals with Staphylococcus aureus. The experiment in a line: Antibacterial activity against Staphylococcus aureus ATCC 13709 by broth microdilution method. Summed up: as §1
Test [4] deals with Staphylococcus aureus. The experiment in a line: Antibacterial activity against methicillin-resistant Staphylococcus aureus Sa2 by broth microdilution method. The procedure, abridged:
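Broth microdilution run according to the CLSI method.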

Test [5] concerns Staphylococcus aureus. The experiment in a line: Antibacterial activity against Staphylococcus aureus ATCC 25923 by broth microdilution method. Summed up: as §1
The subject of test [6] is Staphylococcus aureus. Kind of test: Antibacterial activity against Staphylococcus aureus ATCC 25923 by broth microdilution method in presence of 10% human serum. The procedure, abridged:
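MIC determined by broth microdilution per the CLSI method, with 10% human serum added to the medium.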

Test [7] deals with Staphylococcus aureus. The experiment in a line: Antibacterial activity against Staphylococcus aureus oxford by broth microdilution method. Summed up:
as §1

The subject of test [8] is Streptococcus pneumoniae. Kind of test: Antibacterial activity against Streptococcus pneumoniae ATCC 49619 by broth microdilution method. The procedure, abridged: as §1
Test [9] deals with Streptococcus pneumoniae. Kind of test: Antibacterial activity against Streptococcus pneumoniae Pen9 IV381-221 by broth microdilution method. Summed up: as §1
The mark [10] stands for this setting: Enterococcus faecalis, ATCC 29212, read-out: MIC.
[11] abbreviates: Enterococcus faecium, 1, read-out: MIC.
Where [12] appears, read: Haemophilus influenzae, ATCC 31517, read-out: MIC.
Setting [13] is: Haemophilus influenzae, LS2, read-out: MIC.
The mark [14] stands for this setting: Staphylococcus aureus, ATCC 13709, read-out: MIC.
The mark [15] stands for this setting: Staphylococcus aureus, Sa2, read-out: MIC.
Where [16] appears, read: Staphylococcus aureus, ATCC 25923, read-out: MIC.
[17] abbreviates: Staphylococcus aureus, oxford, read-out: MIC.
Where [18] appears, read: Streptococcus pneumoniae, ATCC 49619, read-out: MIC.
Where [19] appears, read: Streptococcus pneumoniae, Pen9 IV381-221, read-out: MIC.

Values after ≈ are worked out from the molar mass of the structure shown.

For `CO[C@H]1CCCCCCCCC[C@@H](C)OC(=O)CCC1=O`, the MIC was above 64 mg/L in the test on Escherichia coli; above 64 mg/L in the test with Enterococcus faecalis (setting [10]); above 64 mg/L in the test with Enterococcus faecium (setting [11]); above 64 mg/L with Haemophilus influenzae [1] (setting [12]); 64 mg/L (≈ 214 µM) in the test on Haemophilus influenzae [2] (setting [13]); above 64 mg/L against Pseudomonas aeruginosa. The MIC with Staphylococcus aureus [3] (setting [14]), with Staphylococcus aureus [4] (setting [15]), with Staphylococcus aureus [5] (setting [16]), with Staphylococcus aureus [6] (setting [16]), in the test on Staphylococcus aureus [7] (setting [17]) and in the test with Streptococcus pneumoniae [8] (setting [18]) was above 64 mg/L throughout. For the same compound, the MIC in the test on Streptococcus pneumoniae [9] (setting [19]) is above 64 mg/L.

Consider `CO[C@H]1CCCCCCCCC[C@@H](C)OC(=O)/C(C)=C/C1=O`, for which the MIC with Escherichia coli, in the test on Enterococcus faecalis (setting [10]), in the test on Enterococcus faecium (setting [11]), in the test with Haemophilus influenzae [1] (setting [12]), with Haemophilus influenzae [2] (setting [13]) and with Pseudomonas aeruginosa was above 64 mg/L in each case. The MIC in the test on Staphylococcus aureus [3] (setting [14]), in the test with Staphylococcus aureus [4] (setting [15]), with Staphylococcus aureus [5] (setting [16]), in the test with Staphylococcus aureus [6] (setting [16]), in the test with Staphylococcus aureus [7] (setting [17]) and in the test on Streptococcus pneumoniae [8] (setting [18]) was above 64 mg/L each time. Further, in the test on Streptococcus pneumoniae [9] (setting [19]), the MIC is above 64 mg/L.

On to `CO[C@H]1CCCCCCCCC[C@@H](C)OC(=O)C(Sc2ccccc2)CC1=O` (stereo partly specified), for which the MIC against Escherichia coli is above 64 mg/L; in the test with Enterococcus faecalis (setting [10]), above 64 mg/L; in the test with Enterococcus faecium (setting [11]), above 64 mg/L; in the test with Haemophilus influenzae [1] (setting [12]), above 64 mg/L; with Haemophilus influenzae [2] (setting [13]) it was 2 mg/L (≈ 4.92 µM); in the test on Pseudomonas aeruginosa it was above 64 mg/L. The MIC came to 1 mg/L (≈ 2.46 µM) in the test on Staphylococcus aureus [3] (setting [14]); 2 mg/L (≈ 4.92 µM) with Staphylococcus aureus [4] (setting [15]); 1 mg/L (≈ 2.46 µM) in the test on Staphylococcus aureus [5] (setting [16]); 16 mg/L in the test on Staphylococcus aureus [6] (setting [16]); 1 mg/L (≈ 2.46 µM) with Staphylococcus aureus [7] (setting [17]); 2 mg/L (≈ 4.92 µM) with Streptococcus pneumoniae [8] (setting [18]). For the same compound, the MIC with Streptococcus pneumoniae [9] (setting [19]) came to 1 mg/L (≈ 2.46 µM).

On to `CO[C@H]1CCCCCCCCC[C@@H](C)OC(=O)C(S(=O)(=O)c2ccccc2)CC1=O` (stereo partly specified), for which the MIC is above 64 mg/L against Escherichia coli; 4 mg/L (≈ 9.12 µM) in the test on Enterococcus faecalis (setting [10]); 4 mg/L (≈ 9.12 µM) in the test with Enterococcus faecium (setting [11]); 32 mg/L (≈ 73 µM) with Haemophilus influenzae [1] (setting [12]); 2 mg/L (≈ 4.56 µM) in the test with Haemophilus influenzae [2] (setting [13]); above 64 mg/L in the test on Pseudomonas aeruginosa. Moreover, the MIC was 1 mg/L (≈ 2.28 µM) in the test with Staphylococcus aureus [3] (setting [14]); 2 mg/L (≈ 4.56 µM) with Staphylococcus aureus [4] (setting [15]); 1 mg/L (≈ 2.28 µM) with Staphylococcus aureus [5] (setting [16]); 32 mg/L with Staphylococcus aureus [6] (setting [16]); 1 mg/L (≈ 2.28 µM) with Staphylococcus aureus [7] (setting [17]); 4 mg/L (≈ 9.12 µM) in the test on Streptococcus pneumoniae [8] (setting [18]). In addition, in the test on Streptococcus pneumoniae [9] (setting [19]), the MIC was determined as 2 mg/L (≈ 4.56 µM).

Regarding `C[C@@H]1CCCCCCCCC[C@H](O)C(=O)CC(SCC(F)(F)F)C(=O)O1` (stereo partly specified), the MIC with Escherichia coli was above 64 mg/L; in the test on Enterococcus faecalis (setting [10]), 4 mg/L (≈ 10 µM); with Enterococcus faecium (setting [11]), 4 mg/L (≈ 10 µM); in the test on Haemophilus influenzae [1] (setting [12]) it was 32 mg/L (≈ 80.3 µM); in the test on Haemophilus influenzae [2] (setting [13]) it was 2 mg/L (≈ 5.02 µM); in the test on Pseudomonas aeruginosa, above 64 mg/L. Moreover, the MIC is 1 mg/L (≈ 2.51 µM) in the test with Staphylococcus aureus [3] (setting [14]); 1 mg/L (≈ 2.51 µM) with Staphylococcus aureus [4] (setting [15]); 1 mg/L (≈ 2.51 µM) with Staphylococcus aureus [5] (setting [16]); 32 mg/L in the test with Staphylococcus aureus [6] (setting [16]); 1 mg/L (≈ 2.51 µM) in the test on Staphylococcus aureus [7] (setting [17]); 4 mg/L (≈ 10 µM) with Streptococcus pneumoniae [8] (setting [18]). Moreover, the MIC in the test on Streptococcus pneumoniae [9] (setting [19]) is 4 mg/L (≈ 10 µM).

`CO[C@H]1CCCCCCCCC[C@@H](C)OC(=O)C2OC2C1=O` (single isomer, unassigned; diastereomer 1): the MIC was 64 mg/L (≈ 205 µM) in the test with Enterococcus faecalis; 32 mg/L (≈ 102 µM) in the test with Enterococcus faecium (setting [11]); above 64 mg/L in the test on Haemophilus influenzae [1] (setting [12]); above 64 mg/L in the test with Haemophilus influenzae [2] (setting [13]); above 64 mg/L against Pseudomonas aeruginosa; 32 mg/L (≈ 102 µM) in the test with Staphylococcus aureus [3] (setting [14]). In addition, the MIC with Staphylococcus aureus [4] (setting [15]) is above 64 mg/L; in the test on Staphylococcus aureus [5] (setting [16]), 64 mg/L (≈ 205 µM); with Staphylococcus aureus [6] (setting [16]), above 64 mg/L; in the test with Staphylococcus aureus [7] (setting [17]) it was 64 mg/L (≈ 205 µM); in the test with Streptococcus pneumoniae [8] (setting [18]), 64 mg/L (≈ 205 µM); in the test with Streptococcus pneumoniae [9] (setting [19]), 64 mg/L (≈ 205 µM).

For the compound `COC1CCCCCCCCC[C@@H](C)NC(=O)/C=C/C1=O` (single isomer, unassigned; diastereomer 2), the MIC in the test with Enterococcus faecalis (setting [10]) came to 2 mg/L (≈ 6.77 µM); in the test on Enterococcus faecium (setting [11]) it was 0.5 mg/L (≈ 1.69 µM); against Haemophilus influenzae [1] it was 2 mg/L (≈ 6.77 µM); in the test with Haemophilus influenzae [2], 0.25 mg/L (≈ 0.846 µM); in the test on Staphylococcus aureus [3] it was 0.5 mg/L (≈ 1.69 µM); against Staphylococcus aureus [4], 0.5 mg/L (≈ 1.69 µM). Moreover, the MIC against Staphylococcus aureus [5] is 1 mg/L (≈ 3.38 µM); in the test with Staphylococcus aureus [6] it was 8 mg/L; against Staphylococcus aureus [7], 0.5 mg/L (≈ 1.69 µM); against Streptococcus pneumoniae [8], 2 mg/L (≈ 6.77 µM); with Streptococcus pneumoniae [9], 8 mg/L (≈ 27.1 µM).

As for `CO[C@H]1CCCCCCCCC[C@@H](C)OC(=O)C2OC2C1=O` (stereo in doubt; 16b), the MIC in the test on Escherichia coli, in the test with Enterococcus faecalis (setting [10]), against Enterococcus faecium, in the test on Staphylococcus aureus [3], against Staphylococcus aureus [5] and in the test on Staphylococcus aureus [7] was above 64 mg/L throughout. The MIC in the test with Streptococcus pneumoniae [8] and in the test with Streptococcus pneumoniae [9] was above 64 mg/L in each case.
